According to ChEMBL document CHEMBL2163200, “Synthesis, biological evaluation, and structure-activity relationships of novel substituted N-phenyl ureidobenzenesulfonate derivatives blocking cell cycle progression in S-phase and inducing DNA double-strand breaks” (J Med Chem, 2012):
Calls of active or inactive are those of the source. The calls are words filed in the database; no cut-off is given here.

Columns and labels:
[1] = tested on: Jurkat; assay: Cell cycle arrest in human Jurkat E6-1 cells assessed as accumulation at S phase at 31 uM after 24 hrs by FACS flow cytometry; type: functional
Method in brief: (§1)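 Jurkat E6 T-lymphoblasts in RPMI 1640 with 10% FBS, 37 °C, 5% CO2. […] Chicken red blood cells were added as internal standard. Cells were fixed in ice-cold EtOH and stained with 1 μg/mL DAPI on ice for 1 h before flow cytometry of phase distribution. Vehicle control was 0.5% DMSO.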

[2] = tested on: MCF7; assay: Cytotoxicity against human MCF7 cells after 48 hrs by SRB assay; type: functional, cell-based; settings: MCF7, 48 h
Method in brief: (§2)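 NCI sulforhodamine B protocol. Cells were grown in high-glucose DMEM with 5% FBS and seeded per well at 4 × 10^3 (HT-29), 3.5 × 10^3 (M21) or 3 × 10^3 (MCF-7), then allowed 24 h to attach. Serial dilutions from 200 μM to 780 nM final were applied in DMSO <0.5% for 48 h. Cells were fixed with cold TCA (10% final) and stained with SRB, with absorbance read at 530–568 nm. Growth inhibition was computed against day-0 plates, giving the 50% inhibitory concentration. At least two experiments in triplicate, CV <10%.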

[3] = tested on: M21; assay: Induction of DNA damage response in human M21 cells assessed as phosphorylation of H2AX into gammaH2AX at IC50 after 24 hrs by DAPI staining-based immunofluorescence assay; type: functional, cell-based
Method in brief: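 M21 cells (1 × 10^5) on fibronectin-coated coverslips, grown 24 h, then exposed to agent for 24 h at 37 °C; 0.5% DMSO control. Fixed with 3.7% formaldehyde and permeabilized with 0.1% saponin/3% BSA. Probed with mouse anti-H2AX pS139 antibody for 2 h at room temperature. Nuclei counterstained with DAPI; nuclear γH2AX foci viewed by epifluorescence microscopy.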

[4] = tested on: M21; assay: Cytotoxicity against human M21 cells after 48 hrs by SRB assay; type: functional, cell-based; settings: M21, 48 h; method in brief: as §2
[5] = tested on: HT-29; assay: Cytotoxicity against human HT-29 cells after 48 hrs by SRB assay; type: functional, cell-based; settings: HT-29, 48 h; method in brief: as §2
[6] = tested on: Jurkat; assay: Cell cycle arrest in human Jurkat E6-1 cells assessed as accumulation at G0/G1 phase at 31 uM after 24 hrs by FACS flow cytometry; type: functional
Method in brief: (§3)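 Jurkat E6 cells cultured in RPMI 1640 with 10% FBS at 37 °C, 5% CO2. Compounds serially diluted in medium, starting 50% above the M21 IC50. 4.0 × 10^5 cells were exposed for 24 h. Cells were washed with PBS, chicken red blood cells added as internal standard, and fixed in ice-cold EtOH. After 1 h on ice in PBS with 1 μg/mL DAPI, phase distribution was read by flow cytometry. DMSO-treated cells served as control.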

[7] = tested on: Jurkat; assay: Cell cycle arrest in human Jurkat E6-1 cells assessed as accumulation at G2/M phase at 31 uM after 24 hrs by FACS flow cytometry; type: functional
Method in brief: (§4)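 Jurkat E6 cells grown in RPMI 1640 with 10% FBS at 37 °C, 5% CO2. Compounds were serially diluted in medium starting 50% above the M21 IC50. 4.0 × 10^5 cells were exposed for 24 h, then washed and spiked with chicken red blood cells as internal standard. Cells were fixed in ice-cold ethanol, stained with 1 μg/mL DAPI on ice for 1 h, and phase distribution was read by flow cytometry. The control was 0.5% DMSO.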

[8] = tested on: Jurkat; assay: Cell cycle arrest in human Jurkat E6-1 cells assessed as accumulation at G2/M phase at 29 uM after 24 hrs by FACS flow cytometry; type: functional; method in brief: as §4
[9] = tested on: Jurkat; assay: Cell cycle arrest in human Jurkat E6-1 cells assessed as accumulation at S phase at 29 uM after 24 hrs by FACS flow cytometry; type: functional; method in brief: as §1
[10] = tested on: Jurkat; assay: Cell cycle arrest in human Jurkat E6-1 cells assessed as accumulation at G0/G1 phase at 29 uM after 24 hrs by FACS flow cytometry; type: functional; method in brief: as §3
[11] = tested on: Jurkat; assay: Cell cycle arrest in human Jurkat E6-1 cells assessed as accumulation at G2/M phase at 14 uM after 24 hrs by FACS flow cytometry; type: functional; method in brief: as §3
[12] = tested on: Jurkat; assay: Cell cycle arrest in human Jurkat E6-1 cells assessed as accumulation at S phase at 14 uM after 24 hrs by FACS flow cytometry; type: functional; method in brief: as §4
[13] = tested on: Jurkat; assay: Cell cycle arrest in human Jurkat E6-1 cells assessed as accumulation at G0/G1 phase at 14 uM after 24 hrs by FACS flow cytometry; type: functional; method in brief: as §3
[14] = tested on: Jurkat; assay: Cell cycle arrest in human Jurkat E6-1 cells assessed as accumulation at G0/G1 phase at 40 uM after 24 hrs by FACS flow cytometry; type: functional; method in brief: as §3
[15] = tested on: Jurkat; assay: Cell cycle arrest in human Jurkat E6-1 cells assessed as accumulation at S phase at 40 uM after 24 hrs by FACS flow cytometry; type: functional; method in brief: as §1
[16] = tested on: Jurkat; assay: Cell cycle arrest in human Jurkat E6-1 cells assessed as accumulation at G2/M phase at 40 uM after 24 hrs by FACS flow cytometry; type: functional; method in brief: as §4
[17] = tested on: Jurkat; assay: Cell cycle arrest in human Jurkat E6-1 cells assessed as accumulation at G2/M phase at 57 uM after 24 hrs by FACS flow cytometry; type: functional; method in brief: as §4
[18] = tested on: Jurkat; assay: Cell cycle arrest in human Jurkat E6-1 cells assessed as accumulation at G0/G1 phase at 57 uM after 24 hrs by FACS flow cytometry; type: functional; method in brief: as §3
[19] = tested on: Jurkat; assay: Cell cycle arrest in human Jurkat E6-1 cells assessed as accumulation at S phase at 57 uM after 24 hrs by FACS flow cytometry; type: functional; method in brief: as §1
[20] = tested on: Jurkat; assay: Cell cycle arrest in human Jurkat E6-1 cells assessed as accumulation at S phase at 25 uM after 24 hrs by FACS flow cytometry; type: functional; method in brief: as §4
[21] = tested on: Jurkat; assay: Cell cycle arrest in human Jurkat E6-1 cells assessed as accumulation at G2/M phase at 25 uM after 24 hrs by FACS flow cytometry; type: functional; method in brief: as §4
[22] = tested on: Jurkat; assay: Cell cycle arrest in human Jurkat E6-1 cells assessed as accumulation at G0/G1 phase at 25 uM after 24 hrs by FACS flow cytometry; type: functional; method in brief: as §3
[23] = tested on: Jurkat; assay: Cell cycle arrest in human Jurkat E6-1 cells assessed as accumulation at G0/G1 phase at 28 uM after 24 hrs by FACS flow cytometry; type: functional; method in brief: as §3
[24] = tested on: Jurkat; assay: Cell cycle arrest in human Jurkat E6-1 cells assessed as accumulation at S phase at 28 uM after 24 hrs by FACS flow cytometry; type: functional; method in brief: as §1
[25] = tested on: Jurkat; assay: Cell cycle arrest in human Jurkat E6-1 cells assessed as accumulation at G2/M phase at 28 uM after 24 hrs by FACS flow cytometry; type: functional; method in brief: as §4
[26] = tested on: Jurkat; assay: Cell cycle arrest in human Jurkat E6-1 cells assessed as accumulation at S phase at 32 uM after 24 hrs by FACS flow cytometry; type: functional; method in brief: as §1
[27] = tested on: Jurkat; assay: Cell cycle arrest in human Jurkat E6-1 cells assessed as accumulation at G2/M phase at 32 uM after 24 hrs by FACS flow cytometry; type: functional; method in brief: as §4
[28] = tested on: Jurkat; assay: Cell cycle arrest in human Jurkat E6-1 cells assessed as accumulation at G0/G1 phase at 32 uM after 24 hrs by FACS flow cytometry; type: functional; method in brief: as §3

With `O=C(NCCCCl)Nc1ccc(S(=O)(=O)Oc2ccc(O)cc2)cc1` the Activity [1] was 65%, the IC50 [2] was 51 µM and the Activity [3] was “Active”. It also gave an IC50 [4] of 47 µM, an IC50 [5] of 50 µM and an Activity [6] of 23%. For the same compound, the Activity [7] was 12%.
With `CCCc1ccccc1NS(=O)(=O)c1ccc(NC(=O)NCCCl)cc1` the Activity [8] was 28%, the IC50 [4] was 29 µM and the IC50 [5] was 21 µM. For the same compound, the Activity [9] was 44% and the Activity [10] was 28%.
In the case of `CCCc1ccccc1OS(=O)(=O)c1cccc(NC(=O)NCCCCl)c1`, the Activity [11] is reported as 9%, the IC50 [2] is reported as 14 µM and the IC50 [4] is reported as 15 µM. The IC50 [5] was 14 µM, the Activity [12] was 39% and the Activity [13] was 52%.
With `CCNC(=O)Nc1cccc(S(=O)(=O)Oc2ccccc2C)c1` the IC50 [2] was 55 µM, the Activity [14] was 25% and the Activity [3] was “Active”. The Activity [15] was 60%, the IC50 [4] was 51 µM and the IC50 [5] was 44 µM. For the same compound, the Activity [16] was 15%.
Compound `O=C(NCCCCl)Nc1cccc(S(=O)(=O)Oc2ccc(O)cc2)c1` has an Activity [17] of 9%, an Activity [18] of 43% and an IC50 [4] of 49 µM. For the same compound, the Activity [19] was 48%.
With `Cc1ccccc1NS(=O)(=O)c1cccc(NC(=O)NCCCCl)c1` the Activity [20] was 38%, the Activity [21] was 17% and the IC50 [2] was 52 µM. The IC50 [4] was 60 µM, the IC50 [5] was 42 µM and the Activity [22] was 45%.
With `Cc1ccccc1OS(=O)(=O)c1cccc(NC(=O)NCCCCl)c1` the Activity [23] was 43%, the Activity [24] was 38% and the IC50 [2] was 27 µM. The Activity [25] was 19%, the IC50 [4] was 29 µM and the IC50 [5] was 21 µM.
`CCNC(=O)Nc1cccc(S(=O)(=O)Oc2ccc(O)cc2)c1` gave an IC50 [2] of 64 µM, an Activity [26] of 39% and an IC50 [4] of 42 µM. The IC50 [5] was 75 µM, the Activity [27] was 18% and the Activity [28] was 43%.
